# Compounds with a hit are over-represented: about 2.5% of the library has one in this group of screens.
# Exocytosis inh: blocks lytic granule exocytosis; AID 651702; TALL-104 LAMP-1 surface exposure, flow cytometry; cells stimulated with thapsigargin and PMA; inhibition, % at 10 µM; 360,000 compounds, 0.66% hits;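 active = inhibition above about 55%, limit read from the data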
# HGIII-sPLA2 inh: Inhibits HGIII-sPLA2 liposome hydrolysis, primary screen | Q9NZ20 | QFRET BODIPY PC-A2 liposome hydrolysis, fluorescence | inhibition, % at 12.2 µM | 370,000 compounds, 0.56% hits;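 active = inhibition above mean plus 3 SD of compounds lying within the high and low control bounds, cut at about 19% in these data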;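 also: 0% = median of test compound wells and 100% = no enzyme DMSO wells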
# Target sequence (Q9NZ20 whole entry, looked up): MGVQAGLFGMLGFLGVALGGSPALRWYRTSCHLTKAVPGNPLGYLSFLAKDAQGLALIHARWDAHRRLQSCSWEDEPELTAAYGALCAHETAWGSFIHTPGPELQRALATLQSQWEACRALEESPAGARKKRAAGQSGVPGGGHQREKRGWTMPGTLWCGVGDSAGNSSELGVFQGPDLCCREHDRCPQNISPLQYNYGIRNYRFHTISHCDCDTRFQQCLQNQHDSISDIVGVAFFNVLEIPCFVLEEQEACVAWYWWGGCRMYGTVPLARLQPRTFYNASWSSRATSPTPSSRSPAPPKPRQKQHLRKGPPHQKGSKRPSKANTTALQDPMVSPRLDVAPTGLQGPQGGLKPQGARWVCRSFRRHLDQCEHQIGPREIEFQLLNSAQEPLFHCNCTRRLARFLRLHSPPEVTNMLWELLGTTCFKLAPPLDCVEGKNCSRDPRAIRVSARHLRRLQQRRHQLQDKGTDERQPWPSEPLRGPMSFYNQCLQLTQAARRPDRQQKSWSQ
# A1 inh: inhibitors of the anti-apoptotic protein A1, read as caspase activation; MEF A1-2A-BIM cells, Caspase-Glo 3/7 luminescence, 3 h; percent of clofoctol response, vehicle zero; caspase activation, % (no concentration beside the values); 330,000 compounds, 0.066% hits;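 active = over half of replicate activation scores above 10%, or exactly half above 10 with the replicate mean above 10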
# NTR1 agonist: activates human neurotensin receptor 1. NTR1-U2OS beta-arrestin-GFP spot imaging, agonist mode. activation, % at 20 µM. 330,000 compounds, 0.17% hits. AID 493036;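 active = activation at or above 40% of the spot to cytoplasm intensity ratio, with at least 20 cells analyzed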;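 also: 0% = DMSO without peptide and 100% = 100 nM NTR1 peptide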
# MC4R barr agon: agonists of human melanocortin 4 receptor (MC4R) beta-arrestin | P32245 | U2OS MC4R beta-arrestin complementation, luminescence; percent of melanotan II response, DMSO zero | activation, % at 8.9 µM | 360,000 compounds, 0.98% hits | AID 540308;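 active = activation above a per-plate cutoff, the mean activation of sample wells on that plate plus 3 SD, cut at about 8% in these data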
# MC4R antag cAMP: blocks human MC4R cAMP signaling; MC4R-expressing cells, MTII-stimulated cAMP, LANCE TR-FRET; AID 540295; inhibition, % at 6.5 µM; 360,000 compounds, 0.48% hits; P32245;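 active = inhibition above its plate's cutoff, the mean of tested wells on that plate plus 3 SD, cut at about 29% in these data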;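 also: 0% = Melanotan II alone and 100% = Melanotan II plus saturating MCL0020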
#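 Material – human MC4R-expressing U2OS cells · Repeats – no replicates · Detection – TR-FRET with Eu-cAMP and labeled anti-cAMP, 671 nm · Times – compound 30 min, challenge 1 h, detection 1 h · Compound – single nominal compound dose of 6.5 µM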
# Granule exo CP1: blocks lytic granule exocytosis; inhibition, % at 10 µM; TALL-104 cells, LAMP-1 externalization, flow cytometry; stimulated with PMA plus thapsigargin; AID 651954; 1,500 compounds, 11% hits; shares compounds with Exocytosis inh; in the data active = inhibition above about 60%;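 also: 0% = stimulated vehicle wells and 100% = unstimulated wells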
# An asterisk follows results filed as active; u = inconclusive; x = no result given.
SMILES,Exocytosis inh,HGIII-sPLA2 inh,A1 inh,NTR1 agonist,MC4R barr agon,MC4R antag cAMP,Granule exo CP1
O=C(NCc1ccccc1)C1C(c2ccc3c(c2)OCO3)=Nc2ccccc2N1C(=O)c1cccc2ccccc12 (stereo unspecified),-4,-11,x,x,x,x,x
CC(NC(=O)CSc1nc2c(c(C(F)(F)F)n1)CCc1ccccc1-2)c1ccccc1 (stereo unspecified),59*,6,1,1,0,10,-3
CCOC(=O)c1c(-c2ccc(OC)cc2)oc2ccc(O)cc12,63*,-40,-1,17,3,25,-12
O=C(O)Cc1sc(=O)[nH]c1O,97*,-2,x,x,-2,2,-14
CC(C(=O)N1CCc2ccccc21)N1CCN(c2cccc(C(F)(F)F)c2)CC1 (stereo unspecified),61*,1,0,2,0,3,-13
O=C(Nc1ccc(F)c(Cl)c1)C1CCN(c2ncnc3c2nc2n3CCCCC2)CC1,3,-3,-1,6,-3,6,x
CC(/C=C/c1ccco1)=N/NC(=O)CNc1ccccc1C,1,-1,1,-1,1,-4,x
Cc1cccc(C(=O)OCC(=O)N(C)CC(=O)Nc2ccc(Cl)c(C(F)(F)F)c2)c1,-2,-4,0,2,-2,-4,x
OC(c1ccccc1)(c1ccc(F)cc1)C(c1ccccc1)N1CCOCC1 (stereo unspecified),98*,x,0,6,0,2,10
CCCCNS(=O)(=O)CC1NCc2cc(F)ccc21 (stereo unspecified),x,7,x,x,x,x,x
O=C(NC(Cc1c[nH]c2ccccc12)C(=O)N1CCOCC1)c1cccs1 (stereo unspecified),-6,-22,1,1,-1,9,x
Cc1oc(C(C)(C)C)cc1C(=O)N1CCN(c2ncccc2C(F)(F)F)CC1,-9,4,0,3,1,5,x
COc1ccc(Nc2nc(N)c([N+](=O)[O-])c(NCCO)n2)cc1,7,-1,0,-2,0,0,x
NC1(N2SC(S)=C3CCCC=C32)CCCCC1,x,2,x,x,x,x,x
CC(Sc1nc2cc([N+](=O)[O-])ccc2n1-c1ccc(F)cc1)C(=O)NCc1ccc2c(c1)OCO2 (stereo unspecified),88*,6,1,4,1,8,-5
O=S1(=O)C=C(Sc2ccc(Cl)cc2)c2ccccc2C1Cc1ccc(F)cc1 (stereo unspecified),x,-3,x,x,x,x,x
Nc1[nH]nc2nc(N3CCCC3)nc(-c3ccccc3)c12,5,1,1,1,0,2,x
COc1ccc(-c2cc3ccc(OCC(C)=O)cc3oc2=O)cc1,-1,-5,u,-1,-1,12,x
CC1=Nc2ccccc2/C1=C\c1nc(-c2ccc(F)cc2)oc1O,76*,0,0,11,0,-1,36
O=C1CCC[C@@H]2C[C@@]3(C[C@@H]4CCN1[C@H]24)Nc1cc(Cl)ccc1NC3=NC1CCCCC1,76*,-1,x,x,0,20,-12
COC(=O)c1ccc2nc(-c3ccc(Cl)cc3)c(Cc3ccccc3)n2c1,x,-4,x,x,x,x,x
O=C(Cc1ccccc1)Nc1ccc(-c2nnc(-c3ccco3)o2)cc1,-3,-8,0,-1,3,-5,x
CCOC(=O)c1ccc(NC(=O)c2nc(S(=O)(=O)Cc3ccccc3)ncc2Cl)cc1,46,-4,1,0,-5,-1,x
C[C@H](O)[C@@H]1CN2CCc3c([nH]c4ccc(-c5ccc6c(c5)OCO6)cc34)[C@@H]2C[C@@H]1N(C)C(=O)Nc1ccc(F)cc1,65*,-13,x,x,-1,-8,1
O=C1/C(=C\c2cccs2)Sc2ccc3ccccc3c21,85*,8,-6,2,1,13,-1
SMILES,Exocytosis inh,HGIII-sPLA2 inh,A1 inh,NTR1 agonist,MC4R barr agon,MC4R antag cAMP,Granule exo CP1
OC(CNCc1ccco1)Cn1c2ccc(Br)cc2c2cc(Br)ccc21 (stereo unspecified),78*,1,1,16,6,-3,-9
CCOc1ccccc1Nc1cc(C)nc2ccc(C)cc12,81*,-5,0,3,0,13,-7
COc1cc(CNC(C)c2ccccc2)cc(Br)c1OCc1ccccc1 (stereo unspecified),88*,-22,0,8,3,-2,-1
COc1ccccc1/C=C/CN1CCCC(CO)(CCc2ccccc2)C1 (stereo unspecified),58*,-18,1,4,0,8,-5
O=C(NCc1nnc(SCC(=O)N2CCCC2)o1)c1cccc(C(F)(F)F)c1,4,1,0,4,-1,0,x
CCN(CC)S(=O)(=O)c1ccc(Oc2ccccc2OC)cc1,69*,-2,1,2,1,1,-3
O=C1CC(c2ccc(O)cc2)Oc2cc(O)cc(O)c21 (stereo unspecified),-2,-8,-2,2,0,17,x
CC(C)C[C@H]1COc2cccc(F)c2S(=O)(=O)N1Cc1cn(CCC2OCCCO2)nn1,x,-2,x,x,x,x,x
O=C1[C@@H]2[C@H]3CC[C@H](C3)[C@@H]2C(=O)N1O,5,0,-1,1,0,10,x
C[C@H]1[C@@H](OC(=O)NC2CCCCC2)CC[C@@]23CCCN2C(=O)CCC[C@@H]13,x,7,x,x,x,x,x
O=C(CN1CCC(C(=O)c2ccc3c(c2)OCCO3)CC1)Nc1ccccc1C(F)(F)F,88*,2,0,3,-1,0,-3
O=S(=O)(c1ccccc1F)N1CCN(CC(O)c2ccccc2)CC1 (stereo unspecified),80*,1,0,0,0,0,-4
CC(C)(C)c1ccc(C(=O)N2CCCC2c2cccs2)cc1 (stereo unspecified),8,-1,1,3,3,25,x
CCOC(=O)c1c(N2CCN(c3ccccc3)CC2)cc(C)nc1C,62*,-2,1,1,-2,-5,-14
CCNC(=O)N(C)[C@H]1C[C@H]2c3[nH]c4c(-c5ccc6c(c5)OCO6)cccc4c3CCN2C(=O)[C@H]1[C@H](C)O,x,-11,x,x,x,x,x

# Screens as filed in PubChem BioAssay.
